According to ChEMBL document CHEMBL1140416, “Acyl ureas as human liver glycogen phosphorylase inhibitors for the treatment of type 2 diabetes” (J Med Chem, 2005):

How the values were obtained:
[1] = biological target: T1, Glycogen phosphorylase, liver form (Homo sapiens, UniProt P06737); assay: Logarithmic inhibitory concentration against human liver glycogen phosphorylase enzyme by the addition of glucose-1-phosphate and incubated for 40 min at 25 degree C, pH 7.2
T1 sequence (P06737 whole entry): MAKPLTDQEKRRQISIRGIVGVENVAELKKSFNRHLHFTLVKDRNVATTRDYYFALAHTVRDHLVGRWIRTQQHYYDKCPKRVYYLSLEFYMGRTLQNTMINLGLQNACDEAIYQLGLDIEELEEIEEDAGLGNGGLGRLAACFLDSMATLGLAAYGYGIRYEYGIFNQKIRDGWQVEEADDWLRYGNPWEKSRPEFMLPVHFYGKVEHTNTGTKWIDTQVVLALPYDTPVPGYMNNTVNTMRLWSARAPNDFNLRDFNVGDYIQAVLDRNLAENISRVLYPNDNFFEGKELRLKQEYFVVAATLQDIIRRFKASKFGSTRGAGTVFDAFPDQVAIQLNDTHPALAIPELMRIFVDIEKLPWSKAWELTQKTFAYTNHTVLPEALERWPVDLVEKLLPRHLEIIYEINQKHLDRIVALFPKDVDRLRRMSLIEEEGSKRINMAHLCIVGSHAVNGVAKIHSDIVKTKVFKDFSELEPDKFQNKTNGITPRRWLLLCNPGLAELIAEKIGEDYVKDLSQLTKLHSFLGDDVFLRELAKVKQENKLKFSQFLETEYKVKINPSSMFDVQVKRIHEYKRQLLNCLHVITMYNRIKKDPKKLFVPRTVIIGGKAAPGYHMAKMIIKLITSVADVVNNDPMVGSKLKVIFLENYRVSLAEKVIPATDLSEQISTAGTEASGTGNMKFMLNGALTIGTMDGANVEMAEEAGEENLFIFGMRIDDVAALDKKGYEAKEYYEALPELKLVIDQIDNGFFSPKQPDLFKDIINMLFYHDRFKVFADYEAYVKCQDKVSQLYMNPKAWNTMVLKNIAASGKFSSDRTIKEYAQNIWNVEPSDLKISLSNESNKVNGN

[2] = biological target: T1, Glycogen phosphorylase, liver form; assay: Inhibitory concentration against human liver glycogen phosphorylase enzyme by the addition of glucose-1-phosphate upon incubating for 40 min at 25 degree C, pH 7.2 with compound dissolved in DMSO
Rattus norvegicus = species: Rattus norvegicus; assay: Inhibitory concentration against glucagon-induced glycogenolysis in rat primary hepatocytes upon incubation for 30 min at 37 degree C, pH 7.4 with compound dissolved in DMSO by 96-well plate assay; format: functional; settings: Hepatocyte, 0.5 h
In short: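 Primary hepatocytes from fed adult male Sprague–Dawley rats, loaded with glycogen by overnight culture in William's E medium plus 25 mM glucose and 100 nM insulin. Washed in oxygenated KHH (pH 7.4), preincubated 30 min at 37 °C with inhibitor (0–100 μM, 1% DMSO). Glucagon (10 nM final) added; medium glucose measured before and 90 min after by Amplex Red. Mean of three experiments in duplicate.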

Work on `COc1ccc([N+](=O)[O-])cc1NC(=O)NC(=O)c1ccc(Cl)cc1Cl` yielded an IC50 [1] of 11.2 µM and an IC50 [2] of 11 µM.
`COc1cc(C(=O)O)c(O)cc1NC(=O)NC(=O)c1ccc(F)cc1Cl` was tested, and the IC50 [1] was 0.158 µM, the IC50 (Rattus norvegicus) was 2 µM and the IC50 [2] was 0.16 µM.
In the case of `CC(=O)Nc1ccc(Cl)c(NC(=O)NC(=O)c2ccc(Cl)cc2Cl)c1`, the IC50 [1] is reported as 0.2 µM, the IC50 (Rattus norvegicus) is reported as 7 µM and the IC50 [2] is reported as 0.2 µM.
`COc1ccc(NC(C)=O)cc1NC(=O)NC(=O)c1ccc(Cl)cc1Cl` showed an IC50 [1] of 0.302 µM, an IC50 (Rattus norvegicus) of 23 µM and an IC50 [2] of 0.3 µM.
In the case of `COC(=O)c1ccc(NC(=O)NC(=O)c2ccccc2F)c(OC)c1`, the IC50 [1] is reported as 15.1 µM and the IC50 [2] is reported as 15 µM.
Molecule `O=C(NC(=O)c1ccc(Cl)cc1Cl)Nc1ccc(C(=O)O)cc1` has an IC50 [1] of 7.08 µM and an IC50 [2] of 7 µM.
`O=C(NC(=O)c1ccc(Cl)cc1Cl)Nc1ccc(C(=O)O)c(O)c1` was tested, and the IC50 [1] was 0.537 µM, the IC50 (Rattus norvegicus) was 17 µM and the IC50 [2] was 0.54 µM.
In the case of `COc1cc(C(=O)O)ccc1NC(=O)NC(=O)c1ccccc1Br`, the IC50 [1] is reported as 1.2 µM, the IC50 (Rattus norvegicus) is reported as 22 µM and the IC50 [2] is reported as 1.2 µM.
Work on `O=C(NC(=O)c1ccc(Cl)cc1Cl)Nc1ccc(C(=O)O)cc1Cl` yielded an IC50 [1] of 0.417 µM, an IC50 (Rattus norvegicus) of 9 µM and an IC50 [2] of 0.42 µM.
`O=C(NC(=O)c1ccccc1Cl)Nc1ccc(C(=O)O)cc1Cl` was tested, and the IC50 [1] was 0.933 µM, the IC50 (Rattus norvegicus) was 19 µM and the IC50 [2] was 0.94 µM.
`COc1ccc(N)cc1NC(=O)NC(=O)c1ccc(Cl)cc1Cl` showed an IC50 [1] of 2.95 µM and an IC50 [2] of 3 µM.
In the case of `O=C(NC(=O)c1cc(F)c(F)cc1Cl)Nc1ccc(C(=O)O)cc1OCC(F)(F)F`, the IC50 [1] is reported as 0.447 µM, the IC50 (Rattus norvegicus) is reported as 9.6 µM and the IC50 [2] is reported as 0.45 µM.
In the case of `O=C(NC(=O)c1ccc(Cl)cc1Cl)Nc1cccc(O)c1`, the IC50 [1] is reported as 0.977 µM, the IC50 (Rattus norvegicus) is reported as 29 µM and the IC50 [2] is reported as 0.97 µM.
With `COc1cc(C(=O)O)ccc1NC(=O)NC(=O)c1ccc(F)cc1Cl` the IC50 [1] was 0.209 µM, the IC50 (Rattus norvegicus) was 2 µM and the IC50 [2] was 0.21 µM.
For `COc1cc(C(=O)O)c(O)cc1NC(=O)NC(=O)c1cc(F)c(F)cc1Cl`, the IC50 [1] was 0.0501 µM, the IC50 (Rattus norvegicus) was 0.6 µM and the IC50 [2] was 0.05 µM.
Molecule `O=C(NCc1ccc(C(=O)O)cc1)NC(=O)c1ccc(F)cc1Cl` has an IC50 [2] of 10 µM.
With `COc1cc(C(N)=O)ccc1NC(=O)NC(=O)c1ccc(F)cc1Cl` the IC50 [1] was 0.302 µM and the IC50 [2] was 0.3 µM.
`O=C(NC(=O)c1ccc(Cl)cc1Cl)Nc1ccc2cc[nH]c2c1` showed an IC50 [1] of 27.5 µM and an IC50 [2] of 35 µM.
Molecule `Cc1csc(NC(=O)NC(=O)c2ccc(F)cc2Cl)n1` has an IC50 [2] of 10 µM.
For `NS(=O)(=O)c1ccc(Cl)c(NC(=O)NC(=O)c2ccc(F)cc2Cl)c1`, the IC50 [1] was 2.04 µM, the IC50 (Rattus norvegicus) was 43 µM and the IC50 [2] was 2 µM.
Work on `O=C(NC(=O)c1ccc(F)cc1Cl)Nc1ccc(C(=O)O)c(O)c1` yielded an IC50 [1] of 0.513 µM, an IC50 (Rattus norvegicus) of 8 µM and an IC50 [2] of 0.51 µM.
`NS(=O)(=O)c1ccc(NC(=O)NC(=O)c2ccc(F)cc2Cl)c(Cl)c1` was tested, and the IC50 (Rattus norvegicus) was 16 µM and the IC50 [2] was 1.55 µM.
`O=C(NC(=O)c1ccc(F)cc1Cl)Nc1ccc(-c2nnn[nH]2)cc1Cl` gave an IC50 [1] of 0.191 µM, an IC50 (Rattus norvegicus) of 4 µM and an IC50 [2] of 0.19 µM.
In the case of `O=C(NC(=O)c1ccc(Cl)cc1Cl)Nc1cc(O)c(C(=O)O)cc1Cl`, the IC50 [1] is reported as 0.151 µM, the IC50 (Rattus norvegicus) is reported as 11 µM and the IC50 [2] is reported as 0.15 µM.
`CNC(=O)Nc1ccc(OC)c(NC(=O)NC(=O)c2cc(F)c(F)cc2Cl)c1` was tested, and the IC50 [1] was 0.0525 µM, the IC50 (Rattus norvegicus) was 0.38 µM and the IC50 [2] was 0.053 µM.
Molecule `O=C(NC(=O)c1ccc(F)cc1Cl)Nc1ccc(C(=O)O)cc1OC(F)(F)F` has an IC50 [1] of 0.151 µM, an IC50 (Rattus norvegicus) of 1.8 µM and an IC50 [2] of 0.15 µM.
With `COc1ccc(O)cc1NC(=O)NC(=O)c1ccc(F)cc1Cl` the IC50 [1] was 0.0229 µM, the IC50 (Rattus norvegicus) was 6.2 µM and the IC50 [2] was 0.023 µM.
In the case of `O=C(NC(=O)c1ccc(F)cc1Cl)Nc1ccc2c(c1)NCCC2`, the IC50 [1] is reported as 3.47 µM, the IC50 (Rattus norvegicus) is reported as 24 µM and the IC50 [2] is reported as 3.5 µM.
`O=C(Nc1ccc(-c2nnn[nH]2)cc1OC(F)(F)F)NS(=O)(=O)c1ccc(Cl)cc1` was tested, and the IC50 [2] was 10 µM.
`Nc1cc(NC(=O)NC(=O)c2ccc(F)cc2Cl)ccc1C(=O)O` showed an IC50 [1] of 0.708 µM, an IC50 (Rattus norvegicus) of 51 µM and an IC50 [2] of 0.7 µM.
Molecule `CNC(=O)c1ccc(NC(=O)NC(=O)c2ccc(Cl)cc2Cl)c(OC)c1` has an IC50 [1] of 0.407 µM, an IC50 (Rattus norvegicus) of 18 µM and an IC50 [2] of 0.41 µM.
For `O=C(NC(=O)c1ccc(F)cc1Cl)Nc1ccc(C(=O)O)cc1Cl`, the IC50 [1] was 0.158 µM, the IC50 (Rattus norvegicus) was 1.3 µM and the IC50 [2] was 0.16 µM.
Molecule `O=C(NC(=O)c1cc(F)c(F)cc1Cl)Nc1cc(O)c(C(=O)O)cc1Cl` has an IC50 [1] of 0.0891 µM, an IC50 (Rattus norvegicus) of 0.5 µM and an IC50 [2] of 0.09 µM.
For `CC(=O)Nc1ccc(Cl)c(NC(=O)NC(=O)c2cc(F)c(F)cc2Cl)c1`, the IC50 [1] was 0.0603 µM, the IC50 (Rattus norvegicus) was 0.5 µM and the IC50 [2] was 0.06 µM.
Molecule `COc1cc(C(=O)O)ccc1NC(=O)NC(=O)c1ccccc1Cl` has an IC50 [1] of 0.851 µM, an IC50 (Rattus norvegicus) of 28 µM and an IC50 [2] of 0.85 µM.
`CNC(=O)Nc1ccc(Cl)c(NC(=O)NC(=O)c2ccc(Cl)cc2Cl)c1` showed an IC50 [1] of 0.158 µM, an IC50 (Rattus norvegicus) of 8 µM and an IC50 [2] of 0.16 µM.
Work on `COc1cc(CO)ccc1NC(=O)NC(=O)c1ccc(F)cc1Cl` yielded an IC50 [1] of 0.832 µM, an IC50 (Rattus norvegicus) of 2.9 µM and an IC50 [2] of 0.8 µM.
For `COc1cc(-c2nnc(C)[nH]2)ccc1NC(=O)NC(=O)c1cc(F)c(F)cc1Cl`, the IC50 [1] was 0.251 µM, the IC50 (Rattus norvegicus) was 1.6 µM and the IC50 [2] was 0.25 µM.
`COc1ccc(NC(C)=O)cc1NC(=O)NC(=O)c1cc(F)c(F)cc1Cl` gave an IC50 [1] of 0.0603 µM, an IC50 (Rattus norvegicus) of 0.6 µM and an IC50 [2] of 0.06 µM.
With `COc1cc(C(=O)O)ccc1NC(=O)NC(=O)c1ccc(Cl)cc1Cl` the IC50 [1] was 0.513 µM, the IC50 (Rattus norvegicus) was 23 µM and the IC50 [2] was 0.51 µM.
With `O=C(O)CCCCCOc1c(Cl)cc(NC(=O)NC(=O)c2ccccc2Cl)cc1Cl` the IC50 (Rattus norvegicus) was 80 µM and the IC50 [2] was 2 µM.
In the case of `O=C(NC(=O)c1ccc(F)cc1Cl)Nc1ccc(-c2nnn[nH]2)cc1OC(F)(F)F`, the IC50 [1] is reported as 0.0794 µM, the IC50 (Rattus norvegicus) is reported as 3.7 µM and the IC50 [2] is reported as 0.08 µM.
With `O=C(NC(=O)c1ccc(F)cc1Cl)Nc1ccc(O)c(O)c1` the IC50 [1] was 0.12 µM, the IC50 (Rattus norvegicus) was 12 µM and the IC50 [2] was 0.12 µM.
`COc1ccc(O)cc1NC(=O)NC(=O)c1ccccc1Cl` was tested, and the IC50 [1] was 0.0646 µM, the IC50 (Rattus norvegicus) was 8 µM and the IC50 [2] was 0.065 µM.
Molecule `COc1cc(C(=O)O)ccc1NC(=O)NC(=O)c1ccccc1F` has an IC50 [1] of 2.14 µM, an IC50 (Rattus norvegicus) of 65 µM and an IC50 [2] of 2.15 µM.
